IC50 and inhibition data for 2 compounds are collected here from ChEMBL document CHEMBL2331309, “2,3-Diarylpropenoic acids as selective non-steroidal inhibitors of type-5 17β-hydroxysteroid dehydrogenase (AKR1C3)” (Eur J Med Chem, 2013).

The target in experiment [1] is T1, Aldo-keto reductase family 1 member C2 (Homo sapiens, UniProt P52895).
T1 sequence (P52895 whole entry): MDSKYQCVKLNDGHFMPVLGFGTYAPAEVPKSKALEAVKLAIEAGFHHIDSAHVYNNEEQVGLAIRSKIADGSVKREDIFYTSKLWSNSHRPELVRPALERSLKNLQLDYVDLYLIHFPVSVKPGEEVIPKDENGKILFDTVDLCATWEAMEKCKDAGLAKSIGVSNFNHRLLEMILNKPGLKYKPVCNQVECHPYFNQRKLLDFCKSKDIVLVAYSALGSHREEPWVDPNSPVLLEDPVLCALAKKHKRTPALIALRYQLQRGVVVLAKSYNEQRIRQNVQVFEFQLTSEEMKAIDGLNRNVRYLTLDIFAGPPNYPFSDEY
The experiment in a line: Inhibition of recombinant AKR1C2 (unknown origin) assessed as decrease in oxidation of 1-acenaphthenol substrate by spectrophotometric analysis. The method in brief:
(§1)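 IC50 measured for compounds giving over 50% inhibition at 100 μM. Assay uses 1-acenaphthenol oxidation with 2.3 mM NAD⁺ in pH 9.0 100 mM phosphate buffer with 0.005% Triton X-114 and 5% DMSO. AKR1C1 runs at 30 μM substrate and 0.3 μM enzyme; AKR1C2 at 50 μM substrate and 0.2 μM enzyme. Initial rates come from NADH at 340 nm. IC50 is read from log[inhibitor] versus % inhibition plots.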

In experiment [2] the target is T2, Aldo-keto reductase family 1 member C1 (Homo sapiens) (UniProt Q04828).
T2 sequence (whole entry): T1 sequence (P52895 whole entry) with V38T, H47R, V54L, S87C, M151V, H170R, L172Q
The experiment can be described thus: Inhibition of human recombinant AKR1C1 expressed in Escherichia coli assessed as decrease in oxidation of 1-acenaphthenol substrate at 100 uM by spectrophotometric analysis. An outline of the steps: (§2)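 Single-point screen at 100 μM compound. Recombinant enzyme oxidizes 1-acenaphthenol with 2.3 mM NAD⁺ in 100 mM phosphate buffer pH 9.0, 0.005% Triton X-114, 5% DMSO. AKR1C1: 30 μM substrate (Km), 0.3 μM enzyme. AKR1C2: 50 μM substrate (Km), 0.2 μM enzyme. NADH formation read at 340 nm from initial velocities. Result given as % inhibition.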

Experiment [3] deals with T3, Aldo-keto reductase family 1 member C3 (Homo sapiens, UniProt P42330).
T3 sequence (P42330 whole entry): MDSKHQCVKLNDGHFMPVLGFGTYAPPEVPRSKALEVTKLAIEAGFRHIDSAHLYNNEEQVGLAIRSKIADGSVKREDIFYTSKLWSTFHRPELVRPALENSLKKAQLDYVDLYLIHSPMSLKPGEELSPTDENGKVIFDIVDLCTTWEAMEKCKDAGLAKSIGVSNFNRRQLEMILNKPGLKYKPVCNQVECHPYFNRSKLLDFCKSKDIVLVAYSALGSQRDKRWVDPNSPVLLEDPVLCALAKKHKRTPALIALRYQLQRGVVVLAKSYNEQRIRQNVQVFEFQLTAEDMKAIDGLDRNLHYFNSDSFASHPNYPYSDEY
The experiment in a line: Inhibition of recombinant AKR1C3 (unknown origin) assessed as decrease in oxidation of 1-acenaphthenol substrate by spectrophotometric analysis.

In experiment [4] the target is T4, Aldo-keto reductase family 1 member C1 (Homo sapiens, UniProt Q04828).
T4 sequence (Q04828 whole entry): T1 sequence (P52895 whole entry) with V38T, H47R, V54L, S87C, M151V, H170R, L172Q
The experiment in a line: Inhibition of human recombinant AKR1C1 expressed in Escherichia coli assessed as decrease in oxidation of 1-acenaphthenol substrate by spectrophotometric analysis. The method in brief: as §1

For experiment [5], the target named is T5, Aldo-keto reductase family 1 member C2 (Homo sapiens) (UniProt P52895).
T5 sequence (whole entry): T1 sequence (P52895 whole entry)
The experiment can be described thus: Inhibition of recombinant AKR1C2 (unknown origin) assessed as decrease in oxidation of 1-acenaphthenol substrate at 100 uM by spectrophotometric analysis. An outline of the steps:
as §2

Substitutions are numbered along the chain they refer to.

A word on the IC50: it is the concentration needed to halve the response being measured. For orientation: inhibition means the share of the control response that was lost under treatment. On to `CSc1ccc(/C=C(/C(=O)O)c2ccc(Cl)cc2)cc1`, for which the values for the concentration for half-maximal inhibition (IC50) in experiment [1], in experiment [3] and in experiment [4] were 27.3 µM, 8.3 µM and 6.6 µM, respectively. Moreover, the inhibition is 88.1% in experiment [2] and 75.2% in experiment [5].
The matching figures for `CS(=O)(=O)c1ccc(/C=C(/C(=O)O)c2cccc(Cl)c2)cc1`: 23.1 µM, 76.7 µM, 19.3 µM, 75.9% and 66.4%.
